Experiments:
[1] = target: T1, Prostaglandin E synthase (Homo sapiens) (UniProt O14684); experiment: Inhibition of microsomal PGES1 isolated from IL-1beta-stimulated human A549 cells assessed as residual activity at 10 uM preincubated for 15 mins followed by substrate addition measured after 1 min by RP-HPLC analysis relative to control; type: cell-free
T1 sequence (whole entry): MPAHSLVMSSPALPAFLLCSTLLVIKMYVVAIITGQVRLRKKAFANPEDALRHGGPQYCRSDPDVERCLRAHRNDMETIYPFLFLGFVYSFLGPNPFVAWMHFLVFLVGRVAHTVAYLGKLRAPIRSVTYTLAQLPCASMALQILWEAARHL
Procedure, shortened: (§1)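 Enzyme source: microsomes from A549 cells, cultured 16 h at 37 °C and 5% CO2, then given fresh medium and induced with IL-1β (1 ng/mL) for 72 h. Microsomes were prepared by sonication and centrifugation at 174000g. Membranes in 0.1 M potassium phosphate pH 7.4 with 2.5 mM GSH were preincubated with compound or DMSO vehicle for 15 min at 4 °C. PGH2 (20 μM final) was added and the reaction ran 1 min at 4 °C. It was stopped with FeCl2/citric acid containing 11β-PGE2 as internal standard. PGE2 was measured by SPE and RP-HPLC; n = 3–4, mean + SEM.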

Prostaglandin E synthase = target: T2, Prostaglandin E synthase (Homo sapiens, UniProt O14684); experiment: Inhibition of microsomal PGES1 isolated from IL-1beta-stimulated human A549 cells preincubated for 15 mins followed by substrate addition measured after 1 min by RP-HPLC analysis; type: cell-free; procedure, shortened: as §1
T2 sequence (O14684 whole entry): T1 sequence (whole entry)

[2] = target: T3, Prostaglandin G/H synthase 1 (Ovis aries) (UniProt P05979); experiment: Inhibition of ovine COX-1 using arachidonic acid as substrate assessed as residual activity at 10 uM preincubated for 5 mins followed by substrate addition measured after 5 mins by HPLC analysis relative to control
T3 sequence (whole entry): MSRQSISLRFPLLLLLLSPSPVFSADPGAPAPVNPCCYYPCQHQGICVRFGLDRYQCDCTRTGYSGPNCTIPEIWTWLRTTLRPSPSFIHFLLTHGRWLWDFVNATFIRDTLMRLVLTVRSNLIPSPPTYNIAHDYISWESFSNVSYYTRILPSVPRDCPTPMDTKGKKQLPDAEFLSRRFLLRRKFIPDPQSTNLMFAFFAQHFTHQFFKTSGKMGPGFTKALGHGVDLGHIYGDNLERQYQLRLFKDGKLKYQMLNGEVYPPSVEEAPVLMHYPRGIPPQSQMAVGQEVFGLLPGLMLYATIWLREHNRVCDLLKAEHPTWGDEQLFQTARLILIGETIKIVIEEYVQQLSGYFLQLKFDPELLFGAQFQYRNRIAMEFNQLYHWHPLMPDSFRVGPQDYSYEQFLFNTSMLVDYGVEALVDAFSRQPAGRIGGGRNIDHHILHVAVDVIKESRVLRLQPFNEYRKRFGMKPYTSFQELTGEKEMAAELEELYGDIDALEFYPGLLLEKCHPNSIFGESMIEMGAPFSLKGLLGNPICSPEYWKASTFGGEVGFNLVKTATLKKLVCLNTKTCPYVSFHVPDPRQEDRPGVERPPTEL

[3] = target: T4, Prostaglandin G/H synthase 1 (Ovis aries, UniProt P05979); experiment: Inhibition of ovine COX-1 using arachidonic acid as substrate preincubated for 5 mins followed by substrate addition measured after 5 mins by HPLC analysis
T4 sequence (P05979 whole entry): T3 sequence (whole entry)

[4] = target: T5, Prostaglandin G/H synthase 2 (Homo sapiens, UniProt P35354); experiment: Inhibition of human recombinant COX-2 using arachidonic acid as substrate preincubated for 5 mins followed by substrate addition measured after 5 mins by HPLC analysis
T5 sequence (P35354 whole entry): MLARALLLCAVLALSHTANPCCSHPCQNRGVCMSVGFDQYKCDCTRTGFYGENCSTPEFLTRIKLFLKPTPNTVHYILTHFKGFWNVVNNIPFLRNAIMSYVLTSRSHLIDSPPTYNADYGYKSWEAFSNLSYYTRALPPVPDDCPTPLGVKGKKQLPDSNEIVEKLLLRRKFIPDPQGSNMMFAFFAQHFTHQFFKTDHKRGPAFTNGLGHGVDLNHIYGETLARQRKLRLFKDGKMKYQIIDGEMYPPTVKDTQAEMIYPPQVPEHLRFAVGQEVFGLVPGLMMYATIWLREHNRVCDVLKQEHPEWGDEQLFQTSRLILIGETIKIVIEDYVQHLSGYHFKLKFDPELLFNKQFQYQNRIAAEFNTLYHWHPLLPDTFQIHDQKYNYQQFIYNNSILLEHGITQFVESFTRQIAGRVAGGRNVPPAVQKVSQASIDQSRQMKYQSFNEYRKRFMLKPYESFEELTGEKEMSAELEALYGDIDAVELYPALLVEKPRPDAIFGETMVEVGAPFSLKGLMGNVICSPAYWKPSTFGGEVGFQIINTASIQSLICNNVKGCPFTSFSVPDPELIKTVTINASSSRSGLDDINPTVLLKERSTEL

[5] = Cytotoxicity against human IMR32 cells after 48 hrs by MTT assay; type: functional, cell-based; conditions: IMR-32, 48 h
[6] = Cytotoxicity against human NB39 cells after 48 hrs by MTT assay; type: functional, cell-based; conditions: NB39, 48 h
SK-N-SH = experiment: Cytotoxicity against human SK-N-SH cells after 48 hrs by MTT assay; type: functional, cell-based
[7] = target: T4, Prostaglandin G/H synthase 1; experiment: Inhibition of ovine COX-1 using arachidonic acid as substrate assessed as PGE2 formation after 2 mins by LC-MS/MS analysis
[8] = target: T5, Prostaglandin G/H synthase 2; experiment: Inhibition of human COX-2 using arachidonic acid as substrate assessed as PGE2 formation after 2 mins by LC-MS/MS analysis

| Structure (SMILES) | Activity [1] [%] | IC50 (Prostaglandin E synthase) [µM] | Activity [2] [%] | IC50 [3] [µM] | IC50 [4] [µM] | IC50 [5] [µM] | IC50 [6] [µM] | IC50 (SK-N-SH) [µM] | IC50 [7] [µM] | IC50 [8] [µM] |
| --- | --- | --- | --- | --- | --- | --- | --- | --- | --- | --- |
| CC(C)=CCC[C@H](C(=O)O)[C@@H]1CC[C@]2(C)C3=CC[C@H]4C(C)(C)[C@H](O)CC[C@]4(C)[C@H]3CC[C@@]12C | 29.6 | 3 | 69.6 | > 10 | > 10 |  |  |  |  |  |
| CC(C)[C@@H]1CC[C@]2(C)[C@H](CC=C3[C@@H]4CC(C)(C)CC[C@]4(C)CC[C@]32C)[C@@]1(C)CCC(=O)O | 74.1 | > 10 |  |  |  |  |  |  |  |  |
| C=C(C)[C@@H]1CC[C@]2(C)CC[C@]3(C)[C@H](CC[C@@H]4[C@@]5(C)CC[C@H](OC(C)=O)[C@](C)(C(=O)O)[C@@H]5CC[C@]43C)[C@@H]12 | 51.4 | 10 |  |  |  | 4.1 | 4.1 | 4.1 |  |  |
| CC(C)=CCC[C@H](C(=O)O)[C@@H]1CC[C@]2(C)C3=C(CC[C@@]12C)[C@@]1(C)CC[C@H](O)C(C)(C)[C@@H]1CC3 | 29.2 | 1.2 | 82.3 | > 10 | > 10 |  |  |  |  |  |
| CC(C)[C@@H]1CC[C@]2(C)[C@H](C(=O)C=C3[C@@H]4[C@@H](C)[C@H](C)CC[C@]4(C)CC[C@]32C)[C@@]1(C)CCC(=O)O | 21.6 | 1 | 64.8 | > 10 | > 10 |  |  |  |  |  |
| C=C(C)[C@@H]1CC[C@]2(CO)CC[C@]3(C)[C@H](CC[C@@H]4[C@@]5(C)CC[C@H](OC(C)=O)[C@](C)(C(=O)O)[C@@H]5CC[C@]43C)[C@@H]12 | 31.1 | 0.9 | 90.7 | > 10 | > 10 |  |  |  |  |  |
| C=C(C)[C@@H]1CC[C@]2(C)[C@H](CC=C3[C@@H]4[C@@H](C)[C@H](C)CC[C@]4(C)CC[C@]32C)[C@@]1(C)CCC(=O)O | 83.9 | > 10 |  |  |  |  |  |  | > 10 | > 10 |
| CC(C)[C@@H]1CC[C@]2(C)[C@H](CC=C3[C@@H]4[C@@H](C)[C@H](C)CC[C@]4(C)CC[C@]32C)[C@@]1(C)CCC(=O)O | 92.4 | > 10 |  |  |  |  |  |  |  |  |
| C=C(C)[C@@H]1CC[C@]2(C)CC[C@]3(C)[C@H](CC[C@@H]4[C@@]5(C)CC[C@H](O)[C@](C)(C(=O)O)[C@@H]5CC[C@]43C)[C@@H]12 | 43.1 | 8.5 |  |  |  | 4.1 | 4.1 | 4.1 |  |  |
| CC(=O)O[C@@H]1CC[C@]2(C)C3=C(CC[C@H]2C1(C)C)[C@@]1(C)CC[C@@H]([C@H](CCC=C(C)C)C(=O)O)[C@]1(C)CC3 | 36.8 | 0.4 | 63.2 | > 10 | > 10 |  |  |  |  |  |
| CC(C)=CCC[C@H](C(=O)O)[C@H]1CC[C@]2(C)C3=C(CC[C@@]12C)[C@@]1(C)CCC(=O)C(C)(C)[C@H]1CC3 [BETA-ELEMONIC ACID] | 16.7 | 0.9 | 81.1 | > 10 | > 10 |  |  |  |  |  |
| CC(=O)O[C@@H]1CC[C@]2(C)[C@H]3CC[C@@]4(C)[C@H]([C@H](CCC=C(C)C)C(=O)O)CC[C@]4(C)C3=CC[C@H]2C1(C)C | 20.6 | 0.4 |  | > 10 |  |  |  |  |  |  |
| CC(C)=CCC[C@H](C(=O)O)[C@@H]1CC[C@]2(C)C3=C(CC[C@@]12C)[C@@]1(C)CC[C@@H](O)C(C)(C)[C@@H]1CC3 | 3.5 | 1.1 | 81.9 | > 10 |  |  |  |  |  |  |

Reference: ChEMBL document CHEMBL3286230, “Tetra- and pentacyclic triterpene acids from the ancient anti-inflammatory remedy frankincense as inhibitors of microsomal prostaglandin E(2) synthase-1” (J Nat Prod, 2014)
